The source of these data is ChEMBL document CHEMBL4152206, “Design, synthesis, cytotoxicity and mechanism of novel dihydroartemisinin-coumarin hybrids as potential anti-cancer agents” (Eur J Med Chem, 2018).

By IC50 is commonly meant the concentration that inhibits the measured activity by half.

For the first test, the system named is HT-29. Description: Cytotoxicity against human HT-29 cells after 96 hrs under normoxic condition by MTT assay. In kind it is functional, cell-based. The note with it: Homo sapiens, HT-29, 96 h; read-out: IC50. The method in brief: (§1)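 MTT viability assay in HT-29 (high CA IX) and MDA-MB-231 (normal CA IX) cells under normoxic and hypoxic conditions; IC50 values reported.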
A general note: Tetrazolium dyes change colour on reduction, which living cells bring about.
For the molecule `C[C@H]1[C@@H](OCCc2cn(CCOc3ccc4c(C(F)(F)F)cc(=O)oc4c3)nn2)O[C@@H]2O[C@@]3(C)CC[C@H]4[C@H](C)CC[C@@H]1[C@@]24OO3`, the IC50 was 3.58 µM.

In the case of `Cc1c(Cl)c(=O)oc2cc(OCCO[C@H]3O[C@@H]4O[C@@]5(C)CC[C@H]6[C@H](C)CC[C@@H]([C@H]3C)[C@@]46OO5)ccc12`, the IC50 was determined as 23.9 µM.

As for `Cc1c(Cl)c(=O)oc2cc(OCCCn3cc(CCO[C@H]4O[C@@H]5O[C@@]6(C)CC[C@H]7[C@H](C)CC[C@@H]([C@H]4C)[C@@]57OO6)nn3)ccc12`, the 50% inhibitory concentration (IC50) turned out to be 1.19 µM.

Regarding `Cc1c(C)c2ccc(OCCCO[C@H]3O[C@@H]4O[C@@]5(C)CC[C@H]6[C@H](C)CC[C@@H]([C@H]3C)[C@@]46OO5)cc2oc1=O`, the IC50 stood at 8.71 µM.

`CC(=O)Nc1nnc(S(N)(=O)=O)s1` [ACETAZOLAMIDE]: the IC50 is above 100 µM.

For a further test, the system named is MDA-MB-231. The test can be described thus: Cytotoxicity against human MDA-MB-231 cells after 96 hrs under hypoxic condition by MTT assay. In kind it is functional, cell-based. The note with it: Homo sapiens, MDA-MB-231, 96 h; read-out: IC50. The method in brief: as §1
With `C[C@H]1[C@@H](OCCc2cn(CCOc3ccc4c(C(F)(F)F)cc(=O)oc4c3)nn2)O[C@@H]2O[C@@]3(C)CC[C@H]4[C@H](C)CC[C@@H]1[C@@]24OO3`, the IC50 amounted to 14.2 µM.

Take `Cc1c(Cl)c(=O)oc2cc(OCCO[C@H]3O[C@@H]4O[C@@]5(C)CC[C@H]6[C@H](C)CC[C@@H]([C@H]3C)[C@@]46OO5)ccc12`: the IC50 came to 5.36 µM.

On to `Cc1c(Cl)c(=O)oc2cc(OCCCn3cc(CCO[C@H]4O[C@@H]5O[C@@]6(C)CC[C@H]7[C@H](C)CC[C@@H]([C@H]4C)[C@@]57OO6)nn3)ccc12`, for which the IC50 is 6.07 µM.

With `Cc1c(C)c2ccc(OCCCO[C@H]3O[C@@H]4O[C@@]5(C)CC[C@H]6[C@H](C)CC[C@@H]([C@H]3C)[C@@]46OO5)cc2oc1=O`, the IC50 worked out at 7.92 µM.

As for `CC(=O)Nc1nnc(S(N)(=O)=O)s1` [ACETAZOLAMIDE], the IC50 is above 100 µM.

Another test deals with HT-29. Description: Cytotoxicity against human HT-29 cells after 96 hrs under hypoxic condition by MTT assay. In kind it is functional, cell-based. The conditions noted are these: Homo sapiens, HT-29, 96 h; read-out: IC50. The procedure, abridged: as §1
As to `C[C@H]1[C@@H](OCCc2cn(CCOc3ccc4c(C(F)(F)F)cc(=O)oc4c3)nn2)O[C@@H]2O[C@@]3(C)CC[C@H]4[C@H](C)CC[C@@H]1[C@@]24OO3`, the IC50 is 4.01 µM.

In the case of `Cc1c(Cl)c(=O)oc2cc(OCCO[C@H]3O[C@@H]4O[C@@]5(C)CC[C@H]6[C@H](C)CC[C@@H]([C@H]3C)[C@@]46OO5)ccc12`, the IC50 stood at 7.02 µM.

`Cc1c(Cl)c(=O)oc2cc(OCCCn3cc(CCO[C@H]4O[C@@H]5O[C@@]6(C)CC[C@H]7[C@H](C)CC[C@@H]([C@H]4C)[C@@]57OO6)nn3)ccc12`: the half-inhibitory concentration (IC50) was 1.68 µM.

As to `Cc1c(C)c2ccc(OCCCO[C@H]3O[C@@H]4O[C@@]5(C)CC[C@H]6[C@H](C)CC[C@@H]([C@H]3C)[C@@]46OO5)cc2oc1=O`, the IC50 was 3.54 µM.

Regarding `CC(=O)Nc1nnc(S(N)(=O)=O)s1` [ACETAZOLAMIDE], the half-maximal inhibitory concentration (IC50) was above 100 µM.

Another test relates to MDA-MB-231. Description: Cytotoxicity against human MDA-MB-231 cells after 96 hrs under normoxic condition by MTT assay. The conditions noted are these: Homo sapiens, MDA-MB-231, 96 h; read-out: IC50. In kind it is functional, cell-based. The method in brief: as §1
On to `C[C@H]1[C@@H](OCCc2cn(CCOc3ccc4c(C(F)(F)F)cc(=O)oc4c3)nn2)O[C@@H]2O[C@@]3(C)CC[C@H]4[C@H](C)CC[C@@H]1[C@@]24OO3`, for which the IC50 was 17.9 µM.

Consider `Cc1c(Cl)c(=O)oc2cc(OCCO[C@H]3O[C@@H]4O[C@@]5(C)CC[C@H]6[C@H](C)CC[C@@H]([C@H]3C)[C@@]46OO5)ccc12`, for which the IC50 was found to be 18 µM.

For `Cc1c(Cl)c(=O)oc2cc(OCCCn3cc(CCO[C@H]4O[C@@H]5O[C@@]6(C)CC[C@H]7[C@H](C)CC[C@@H]([C@H]4C)[C@@]57OO6)nn3)ccc12`, the IC50 is 31 µM.

Consider `Cc1c(C)c2ccc(OCCCO[C@H]3O[C@@H]4O[C@@]5(C)CC[C@H]6[C@H](C)CC[C@@H]([C@H]3C)[C@@]46OO5)cc2oc1=O`, for which the IC50 was 17.1 µM.

For `CC(=O)Nc1nnc(S(N)(=O)=O)s1` [ACETAZOLAMIDE], the IC50 is above 100 µM.
